# E-sel inducer – E-selectin induction in HUVECs, primary screen, imaging, HUVEC, immunofluorescence imaging, single point. P16581. normalized: neutral wells 0, TNF-alpha wells 100. activation, % at 7.58 µM. 260,000 compounds, 0.37% hits. AID 686992, 2013;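 active = mean E-selectin-positive cell signal at least 10% of the positive control, reached in at least 60% of replicates, without over 20% cell loss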
# Target sequence (P16581 whole entry, looked up): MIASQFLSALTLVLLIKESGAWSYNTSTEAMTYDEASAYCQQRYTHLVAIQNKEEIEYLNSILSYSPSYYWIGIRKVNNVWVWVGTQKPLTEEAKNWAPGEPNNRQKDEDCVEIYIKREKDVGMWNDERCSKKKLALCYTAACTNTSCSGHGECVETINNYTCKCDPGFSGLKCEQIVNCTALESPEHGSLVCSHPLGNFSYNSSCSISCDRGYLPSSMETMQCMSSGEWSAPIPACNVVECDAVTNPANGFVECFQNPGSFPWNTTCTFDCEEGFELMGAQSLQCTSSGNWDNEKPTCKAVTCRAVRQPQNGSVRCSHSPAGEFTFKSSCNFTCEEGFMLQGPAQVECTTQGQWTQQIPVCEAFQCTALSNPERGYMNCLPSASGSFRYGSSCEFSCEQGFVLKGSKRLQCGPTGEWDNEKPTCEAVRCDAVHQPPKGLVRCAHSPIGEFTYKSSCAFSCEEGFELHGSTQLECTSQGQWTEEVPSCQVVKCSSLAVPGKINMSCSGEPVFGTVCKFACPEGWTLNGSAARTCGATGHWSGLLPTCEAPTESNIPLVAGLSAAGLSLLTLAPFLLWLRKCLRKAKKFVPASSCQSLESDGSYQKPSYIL
#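 Material: HUVEC primary endothelial cells; Amount: 3,000 cells per well; Dosing: single concentration; Medium: EGM-2 growth medium on 0.1% gelatin-coated wells; Read-out basis: percent E-selectin-positive cells; Signal: immunofluorescence imaging; Control set: TNF-alpha, DMSO.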
# Xi reactivation – activators of inactive X chromosome reactivation, primary screen, imaging, XiGFP fibroblasts, GFP high-content imaging, set 2 | XiGFP mouse fibroblasts, % GFP-positive cells imaging, 3 d; cells co-treated with 5-aza-dC sensitizer; scaled so ellipticine positive control = 100% | activation, % at 7.58 µM | 360,000 compounds, 0.055% hits | AID 743238, 2013;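 active = mean normalized replicate activation at least 10% and every replicate at or above 10%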;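 also: 0% = median of on-plate neutral control wells and 100% = ellipticine 6 µM median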
#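 Assay system: SV40-immortalized XiGFP fibroblast cells, line 68-5-11; buffer or medium: DMEM plus 5-aza-dC sensitizer; compound: one concentration, pinned; timing: compounds 3 days, fix/stain 15 min at room temperature; benchmarks: positive control ellipticine, 6 µM final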
# An asterisk follows results filed as active; ? = inconclusive; nt = not tested or not shown. The entries come from a sample that favours hits as a whole.
SMILES,E-sel inducer,Xi reactivation
COc1ccc(-n2ccc(=O)c(C(=O)O)n2)cc1,nt,0
C=CCN1C(=O)[C@@H]2Cc3c([nH]c4ccccc34)C(c3cc(OC)c(OC)c(OC)c3)N2C1=S (stereo partly drawn),1,91*
O=C(NC(=S)N1CCN(c2ccc([N+](=O)[O-])cc2)CC1)c1ccccc1,33*,0
Cc1noc(C)c1NC(=O)N(C)C[C@H]1Oc2ccc(NC(=O)c3ccncc3)cc2C(=O)N([C@H](C)CO)C[C@H]1C,348*,0
O=C(O)C[C@H]1CC[C@H](NC(=O)Nc2cc(F)ccc2F)[C@H](CO)O1,0,1
C[C@H]1CN([C@@H](C)CO)C(=O)Cc2cc(NS(C)(=O)=O)ccc2O[C@@H]1CN(C)S(=O)(=O)c1ccc(F)cc1,7,0
COc1ccc(CC(C)NS(=O)(=O)c2ccc3c(c2)CCN3S(C)(=O)=O)cc1OC (stereo not drawn),nt,0
CC(C)OC(=O)c1cccnc1N1CCN(c2cccc(Cl)c2)CC1,34*,0
CCOC(=O)c1cccc(NC(=O)Nc2ccc(OCC)cc2)c1,nt,0
Cc1noc(C)c1NC(=O)N(C)C[C@@H]1Oc2ccc(NS(=O)(=O)c3c(C)noc3C)cc2C(=O)N([C@@H](C)CO)C[C@@H]1C,-10,0
C[C@@H]1ON(C)[C@H]2C[C@H]3c4[nH]c5cccc(Br)c5c4CCN3C(=O)[C@@H]12,0,2
COc1ccccc1Oc1ccccc1[N+](=O)[O-],0,0
C[C@@H]1CN([C@@H](C)CO)C(=O)c2cc(NC(=O)Cn3cnnn3)ccc2O[C@H]1CN(C)S(=O)(=O)c1ccccc1,10,0
Cc1cc2cc(CNC(=O)c3ccc(S(=O)(=O)N4CCCC4)cc3)ccc2n1C,?,0
Cn1cc(C2=C(c3ccc(Cl)cc3Cl)C(=O)NC2=O)c2ccccc21,1,59*
CCOC(=O)c1nn(-c2ccccc2)cc1O,1,0
COc1ccccc1C#Cc1cnc2c(c1)C(=O)N([C@H](C)CO)C[C@H](C)[C@H](CN(C)C)O2,0,-1
COc1ccc(NC(=O)Nc2ccc3c(c2)C(=O)N([C@@H](C)CO)C[C@H](C)[C@@H](CN(C)C)O3)cc1,41*,-1
C[C@@H]1CCCCO[C@@H](CN(C)C(=O)CCCN(C)C)[C@@H](C)CN([C@@H](C)CO)C(=O)c2cc(NS(=O)(=O)c3cccs3)ccc2O1,0,0
CC(C)NC(=O)Nc1ccc2c(c1)CC(=O)N([C@@H](C)CO)C[C@@H](C)[C@@H](CN(C)Cc1ccc(C(=O)O)cc1)O2,21,0
CC(C)NC(=O)Nc1ccc2c(c1)C(=O)N([C@@H](C)CO)C[C@H](C)[C@@H](CN(C)S(=O)(=O)c1cn(C)cn1)OCCCC[C@H](C)O2,nt,0
COc1ccc(CN(C)C[C@H]2Oc3ccc(NC(=O)Nc4c(C)noc4C)cc3C(=O)N([C@@H](C)CO)C[C@H]2C)cc1,239*,-1
CCCNC(=O)[C@H]1[C@H](CO)[C@H]2Cn3c(ccc(/C=C/c4ccccc4)c3=O)[C@@H]1N2C(C)=O,0,1
CS(=O)(=O)N1CCc2cc(C(=O)NC3CC3)ccc21,27*,0
C[C@H](CO)N1C[C@H](C)[C@H](CN(C)S(=O)(=O)c2ccc(F)cc2)Oc2ccc(NC(=O)Nc3ccc(F)cc3)cc2CC1=O,3,0
CO[C@@H]1CN(C)C(=O)c2cc(NC(=O)c3cnccn3)ccc2OC[C@@H](C)N(CC2CC2)C[C@@H]1C,0,0
O=S(=O)(Nc1cccc(S(=O)(=O)N2CCCC2)c1)c1cccs1,116*,0
C[C@@H](O)C#Cc1ccc2c(c1)O[C@H](CN(C)C(=O)C1CCC1)[C@@H](C)CN([C@@H](C)CO)S2(=O)=O,1,-1

# Screens: PubChem, Broad Institute
